Laboratory results published in paper PMC6435016 (Biophysics and Physicobiology, 2019).
Each block holds one molecule with its values, some of them ahead of it.

Columns and labels:
[1] = system: CD28 (biotinylated 41-residue phosphopeptide corresponding to cytoplasmic region of CD28); test: SPR binding to immobilized CD28 cytoplasmic phosphopeptide; settings: 25°C
[2] = system: intracellular tail of inducible T-cell co-stimulator; test: SPR binding to intracellular tail of inducible T-cell co-stimulator; settings: data not shown
[3] = CD thermal stability / transition curve at 222 nm; type: physicochemical; settings: following dissociation of the dimer
Summary of the method: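 Human Grb2 SH2 (residues 60–152) expressed as GST fusion in E. coli BL21(DE3); monomer and dimer split by gel filtration. 0.04 mg mL⁻¹ in PBS pH 7.4, 1.0 cm cell; 222 nm signal heated 20–80°C at 1.0°C min⁻¹. Tm from two-state fit, zero heat-capacity change. Samples heated to 50°C, cooled to 20°C, then rerun by far-UV CD and SEC (PBS, 280 nm).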

[4] = SEC analysis of monomer/dimer state; type: physicochemical; settings: data not shown
[5] = fluorescence and SEC; similar to Grb2 SH2 dimer dissociating at 40–45°C; ref [39]; cited from earlier work

Molecule: W121S: Grb2 SH2 mutant, Trp121 replaced by Ser, by site-directed mutagenesis
ability to bind to CD28 ([1]; monomer and dimer of W121S at 800, 1600, 3200, 6400 nM): loses the ability to bind to CD28
binding to intracellular tail of inducible T-cell co-stimulator [2]: could not bind

Ka,kin ([1]; association constant calculated from the two kinetic rate constants): 117000 M⁻¹
Molecule: monomer: SH2 domain of human Grb2 (residues 60–152), monomer fraction purified by gel filtration
temperature of denaturation of monomer [3]: around 60 °C

B1: Gads SH2: SH2 domain of Grb2-related adaptor downstream of Shc (Gads) (protein)
chain: WFHEGLSRHQAENLLMGKEVGFFIIRASQSSPGDFSISVRHEDDVQHFKVMRDNKGNYFLWTEKFPSLNKLVDYYRTNSISRQKQIFLRDRT
oligomeric state [4]: exists as a monomer with a small population of dimers
thermal transition (dimer to monomer) [5]: A similar transition was recently reported
